Laboratory results taken from ChEMBL document CHEMBL4339255, “Dimeric Pyranonaphthoquinone Glycosides with Anti-HIV and Cytotoxic Activities from a Soil-Derived Streptomyces” (J Nat Prod, 2019).

Columns and labels:
HL-60 = assay: Cytotoxicity in human HL60 cells assessed as reduction in cell viability incubated for 72 hrs by MTS assay; assay type: functional, cell-based; conditions: HL-60, 72 h
How it was run: (§1)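 Cells plated at 5 × 10^3 per well, left 24 h, then given a range of sample concentrations from DMSO solutions, in triplicate; DMSO-only negative controls, paclitaxel and cisplatin positive controls. After 72 h exposure, MTS added for 2 h at 37 °C, absorbance read at 492 nm, IC50 by the Reed and Muench method.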

MCF7 = assay: Cytotoxicity in human MCF7 cells assessed as reduction in cell viability incubated for 72 hrs by MTS assay; assay type: functional, cell-based; conditions: MCF7, 72 h; how it was run: as §1
[1] = Toxicity in human C8166 cells assessed as reduction in cell viability incubated for 72 hrs by MTT assay; assay type: cell-based
[2] = Therapeutic index, ratio of CC50 for toxicity in C8166 cells to EC50 for antiviral activity against HIV1 3B infected in human C8166 cells; assay type: cell-based; conditions: read-out: Ratio CC50/EC50
[3] = system: Human immunodeficiency virus 1; assay: Antiviral activity against HIV1 3B infected in human C8166 cells assessed as inhibition of syncytial cell formation incubated for 72 hrs; assay type: functional, organism-based; conditions: Human immunodeficiency virus 1, 3B, C8166, 72 h

SMILES: COC(=O)C[C@H]1C[C@@]2(S[C@@]34C[C@H](CC(=O)O[C@H]5O[C@@H](C(=O)OC)[C@H](O)[C@@H](O)[C@@H]5O)O[C@@H](C)[C@@]3(O)C(=O)c3c(O)cccc3C4=O)C(=O)c3cccc(O)c3C(=O)[C@]2(O)[C@H](C)O1
- IC50 (HL-60): 16.1 µM
- IC50 (MCF7): 3.4 µM

SMILES: COC(=O)C[C@H]1C[C@@]2(S[C@@]34C[C@H](CC(=O)OC)O[C@@H](C)[C@@]3(O)C(=O)c3c(O[C@H]5O[C@@H](C(=O)O)[C@H](O)[C@@H](O)[C@@H]5O)cccc3C4=O)C(=O)c3cccc(O)c3C(=O)[C@]2(O)[C@H](C)O1
- CC50 at 72 h [1]: > 100 µM
- selectivity ratio [2]: > 2.2
- EC50 [3]: 44.7 µM

SMILES: COC(=O)C[C@H]1C[C@@]2(S[C@@]34C[C@H](CC(=O)O[C@H]5O[C@@H](C(=O)O)[C@H](O)[C@@H](O)[C@@H]5O)O[C@@H](C)[C@@]3(O)C(=O)c3c(O)cccc3C4=O)C(=O)c3cccc(O)c3C(=O)[C@]2(O)[C@H](C)O1
- CC50 at 72 h [1]: 52 µM
- selectivity ratio [2]: 5.4
- EC50 [3]: 9.6 µM

SMILES: COC(=O)C[C@H]1C[C@@]2(S[C@@]34C[C@H](CCO[C@H]5O[C@@H](C(=O)OC)[C@H](O)[C@@H](O)[C@@H]5O)O[C@@H](C)[C@@]3(O)C(=O)c3c(O)cccc3C4=O)C(=O)c3cccc(O)c3C(=O)[C@]2(O)[C@H](C)O1
- CC50 at 72 h [1]: 36.4 µM
- IC50 (HL-60): 14.9 µM
- selectivity ratio [2]: 4.2
- EC50 [3]: 8.6 µM
- IC50 (MCF7): 3.4 µM

SMILES: COC(=O)C[C@H]1C[C@@]2(S[C@@]34C[C@H](CC(=O)O[C@H]5OC(C(=O)O)=C[C@@H](O)[C@@H]5O)O[C@@H](C)[C@@]3(O)C(=O)c3c(O)cccc3C4=O)C(=O)c3cccc(O)c3C(=O)[C@]2(O)[C@H](C)O1
- CC50 at 72 h [1]: 63.7 µM
- IC50 (HL-60): 9.9 µM
- selectivity ratio [2]: 22.5
- EC50 [3]: 2.8 µM
- IC50 (MCF7): 1.4 µM

SMILES: COC(=O)C[C@H]1C[C@@]2(S[C@@]34C[C@H](CCO[C@H]5O[C@@H](C(=O)O)[C@H](O)[C@@H](O)[C@@H]5O)O[C@@H](C)[C@@]3(O)C(=O)c3c(O)cccc3C4=O)C(=O)c3cccc(O)c3C(=O)[C@]2(O)[C@H](C)O1
- CC50 at 72 h [1]: 56.4 µM
- selectivity ratio [2]: 5.9
- EC50 [3]: 9.6 µM

SMILES: Nc1ccn([C@@H]2CS[C@H](CO)O2)c(=O)n1 [LAMIVUDINE]
- CC50 at 72 h [1]: > 1000 µM
- selectivity ratio [2]: > 2910
- EC50 [3]: 0.3 µM

SMILES: CC(=O)O[C@H]1C(=O)[C@@]2(C)[C@H]([C@H](OC(=O)c3ccccc3)[C@]3(O)C[C@H](OC(=O)[C@H](O)[C@@H](NC(=O)c4ccccc4)c4ccccc4)C(C)=C1C3(C)C)[C@]1(OC(C)=O)CO[C@@H]1C[C@@H]2O [PACLITAXEL]
- IC50 (HL-60): < 0.008 µM
- IC50 (MCF7): < 0.008 µM
